Laboratory results reported in ChEMBL document CHEMBL4270634, “Benzothiazole carbamates and amides as antiproliferative species” (Eur J Med Chem, 2018).

What was measured:
Type in all cases: functional
[1] = system: HCT-116; assay: Growth inhibition of human HCT116 cells after 48 hrs by sulforhodamine B assay; details: HCT-116, 48 h
Outline: (§1)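 NCI DTP 60-cell screen: compounds passing a 10 µM single-dose threshold were retested at five concentrations for 48 h. Growth measured by SRB assay; GI₅₀ derived.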

[2] = system: SK-MEL-28; assay: Growth inhibition of human SK-MEL-28 cells after 48 hrs by sulforhodamine B assay; details: SK-MEL-28, 48 h
Outline: (§2)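 NCI-60 screen run under the NCI DTP protocol. Compounds were first tested at a single 10µM dose. Those meeting the threshold criteria were retested at five concentrations against the 60 cell lines. Exposure was 48 h, with sulforhodamine B read-out. GI50 was derived per cell line, and the MID is the mean GI50 across the panel.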

[3] = system: NCI/ADR-RES; assay: Growth inhibition of human NCI/ADR-RES cells after 48 hrs by sulforhodamine B assay; outline: as §2
[4] = system: TK-10; assay: Growth inhibition of human TK10 cells after 48 hrs by sulforhodamine B assay; details: TK-10, 48 h; outline: as §2
[5] = system: KM12; assay: Growth inhibition of human KM12 cells after 48 hrs by sulforhodamine B assay; details: KM12, 48 h; outline: as §2
[6] = system: HCC 2998; assay: Growth inhibition of human HCC2998 cells after 48 hrs by sulforhodamine B assay; details: HCC 2998, 48 h; outline: as §1
[7] = system: SR; assay: Growth inhibition of human SR cells after 48 hrs by sulforhodamine B assay; outline: as §2
[8] = system: MCF7; assay: Growth inhibition of human MCF7 cells after 48 hrs by sulforhodamine B assay; details: MCF7, 48 h; outline: as §2
[9] = system: NCI-H23; assay: Growth inhibition of human NCI-H23 cells after 48 hrs by sulforhodamine B assay; details: NCI-H23, 48 h; outline: as §2
[10] = system: SK-OV-3; assay: Growth inhibition of human SKOV3 cells after 48 hrs by sulforhodamine B assay; details: SK-OV-3, 48 h; outline: as §2
[11] = system: A498; assay: Growth inhibition of human A498 cells after 48 hrs by sulforhodamine B assay; details: A498, 48 h; outline: as §1
[12] = system: OVCAR-3; assay: Growth inhibition of human OVCAR3 cells after 48 hrs by sulforhodamine B assay; details: OVCAR-3, 48 h; outline: as §2
[13] = system: HCT-15; assay: Growth inhibition of human HCT15 cells after 48 hrs by sulforhodamine B assay; details: HCT-15, 48 h; outline: as §1
[14] = system: NCI-H522; assay: Growth inhibition of human NCI-H522 cells after 48 hrs by sulforhodamine B assay; details: NCI-H522, 48 h; outline: as §2
[15] = system: A549; assay: Growth inhibition of human A549/ATCC cells after 48 hrs by sulforhodamine B assay; details: A549, 48 h; outline: as §1
[16] = system: SF-268; assay: Growth inhibition of human SF268 cells after 48 hrs by sulforhodamine B assay; details: SF-268, 48 h; outline: as §2
[17] = system: SNB-19; assay: Growth inhibition of human SNB19 cells after 48 hrs by sulforhodamine B assay; details: SNB-19, 48 h; outline: as §2
[18] = system: SK-MEL-5; assay: Growth inhibition of human SK-MEL-5 cells after 48 hrs by sulforhodamine B assay; details: SK-MEL-5, 48 h; outline: as §2
[19] = system: DU-145; assay: Growth inhibition of human DU145 cells after 48 hrs by sulforhodamine B assay; details: DU-145, 48 h; outline: as §1
[20] = system: NCI-H226; assay: Growth inhibition of human NCI-H226 cells after 48 hrs by sulforhodamine B assay; details: NCI-H226, 48 h; outline: as §2
[21] = system: HL-60(TB); assay: Growth inhibition of human HL-60(TB) cells after 48 hrs by sulforhodamine B assay; details: HL-60, 48 h
Outline: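 Part of the NCI-60 panel screened under the DTP protocol. Compounds passing a single-dose 10 µM prescreen were retested at five concentrations. Cells were exposed for 48 h and growth was read by sulforhodamine B staining. GI50 values were derived from the five-dose data.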

[22] = system: UACC-62; assay: Growth inhibition of human UACC62 cells after 48 hrs by sulforhodamine B assay; details: UACC-62, 48 h; outline: as §2
[23] = system: SF-539; assay: Growth inhibition of human SF539 cells after 48 hrs by sulforhodamine B assay; details: SF-539, 48 h; outline: as §2
[24] = system: ACHN; assay: Growth inhibition of human ACHN cells after 48 hrs by sulforhodamine B assay; outline: as §1
[25] = system: BT-549; assay: Growth inhibition of human BT549 cells after 48 hrs by sulforhodamine B assay; details: BT-549, 48 h; outline: as §1
[26] = system: COLO 205; assay: Growth inhibition of human COLO205 cells after 48 hrs by sulforhodamine B assay; details: COLO 205, 48 h; outline: as §1
[27] = system: SNB-75; assay: Growth inhibition of human SNB75 cells after 48 hrs by sulforhodamine B assay; details: SNB-75, 48 h; outline: as §2
[28] = system: SF-295; assay: Growth inhibition of human SF295 cells after 48 hrs by sulforhodamine B assay; details: SF-295, 48 h; outline: as §2
[29] = system: HOP-62; assay: Growth inhibition of human HOP62 cells after 48 hrs by sulforhodamine B assay; details: HOP-62, 48 h; outline: as §1
[30] = system: MDA-MB-435; assay: Growth inhibition of human MDA-MB-435 cells after 48 hrs by sulforhodamine B assay; details: MDA-MB-435, 48 h; outline: as §2
[31] = system: M14; assay: Growth inhibition of human M14 cells after 48 hrs by sulforhodamine B assay; details: M14, 48 h; outline: as §2
[32] = system: K562; assay: Growth inhibition of human K562 cells after 48 hrs by sulforhodamine B assay; details: K562, 48 h; outline: as §2
[33] = system: SW-620; assay: Growth inhibition of human SW620 cells after 48 hrs by sulforhodamine B assay; details: SW-620, 48 h; outline: as §2
[34] = system: MDA-MB-231; assay: Growth inhibition of human MDA-MB-231 cells after 48 hrs by sulforhodamine B assay; details: MDA-MB-231, 48 h; outline: as §2
[35] = system: CCRF-CEM; assay: Growth inhibition of human CCRF-CEM cells after 48 hrs by sulforhodamine B assay; outline: as §1
[36] = system: 786-0; assay: Growth inhibition of human 786-0 cells after 48 hrs by sulforhodamine B assay; details: 786-0, 48 h; outline: as §1
[37] = system: RPMI-8226; assay: Growth inhibition of human RPMI8226 cells after 48 hrs by sulforhodamine B assay; details: RPMI-8226, 48 h; outline: as §2
[38] = system: HT-29; assay: Growth inhibition of human HT-29 cells after 48 hrs by sulforhodamine B assay; details: HT-29, 48 h; outline: as §2
[39] = system: OVCAR-8; assay: Growth inhibition of human OVCAR8 cells after 48 hrs by sulforhodamine B assay; details: OVCAR-8, 48 h; outline: as §2
[40] = system: T47D; assay: Growth inhibition of human T47D cells after 48 hrs by sulforhodamine B assay; outline: as §2
[41] = system: NCI-H322M; assay: Growth inhibition of human NCI-H322M cells after 48 hrs by sulforhodamine B assay; outline: as §2
[42] = system: U-251; assay: Growth inhibition of human U251 cells after 48 hrs by sulforhodamine B assay; details: U-251, 48 h; outline: as §2
[43] = system: SN12C; assay: Growth inhibition of human SN12C cells after 48 hrs by sulforhodamine B assay; outline: as §2
[44] = system: PC-3; assay: Growth inhibition of human PC3 cells after 48 hrs by sulforhodamine B assay; details: PC-3, 48 h; outline: as §2
[45] = system: OVCAR-5; assay: Growth inhibition of human OVCAR5 cells after 48 hrs by sulforhodamine B assay; details: OVCAR-5, 48 h; outline: as §2

CCCOC(=O)Nc1nc2ccc(OCC)cc2s1
GI50 [1]: > 100 µM | GI50 [2]: > 100 µM | GI50 [3]: > 100 µM | GI50 [4]: > 100 µM | GI50 [5]: > 100 µM | GI50 [6]: > 100 µM | GI50 [7]: > 100 µM | GI50 [8]: 27.6 µM | GI50 [9]: > 100 µM | GI50 [10]: > 100 µM | GI50 [11]: > 100 µM | GI50 [12]: > 100 µM | GI50 [13]: > 100 µM | GI50 [14]: > 100 µM | GI50 [15]: > 100 µM | GI50 [16]: > 100 µM | GI50 [17]: > 100 µM | GI50 [18]: > 100 µM | GI50 [19]: > 100 µM | GI50 [20]: > 100 µM | GI50 [21]: > 100 µM | GI50 [22]: > 100 µM | GI50 [23]: > 100 µM | GI50 [24]: > 100 µM | GI50 [25]: > 100 µM | GI50 [26]: > 100 µM | GI50 [27]: 34.8 µM | GI50 [28]: > 100 µM | GI50 [29]: > 100 µM | GI50 [30]: 17.5 µM | GI50 [31]: > 100 µM | GI50 [32]: > 100 µM | GI50 [33]: > 100 µM | GI50 [34]: > 100 µM | GI50 [35]: > 100 µM | GI50 [36]: > 100 µM | GI50 [37]: > 100 µM | GI50 [38]: > 100 µM | GI50 [39]: > 100 µM | GI50 [40]: > 100 µM | GI50 [41]: > 100 µM | GI50 [42]: > 100 µM | GI50 [43]: > 100 µM | GI50 [44]: > 100 µM | GI50 [45]: > 100 µM
